Calls of active or inactive are those of the source.
What was measured:
[1] = tested on: Mus musculus; experiment: Anticonvulsant activity against pilocarpine-induced seizure in albino Swiss (CD-1) mouse assessed as prolongation of latency time to death at 100 mg/kg, ip administered 60 mins before pilocarpine challenge; format: functional; conditions: route intraperitoneal
How it was run: (§1)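 Male CD-1 mice dosed i.p. with compound or vehicle (1% Tween 80). Scopolamine butylbromide 1 mg/kg i.p. given 45 min before pilocarpine; pilocarpine 400 mg/kg i.p. given 60 min after compound. Observed 1 h. Latency to tonic-clonic seizure and latency to death recorded, cut-off 60 min. 7–8 mice per group, mean ± SEM, Student's t-test against vehicle.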

[2] = tested on: Mus musculus; experiment: Anticonvulsant activity against pilocarpine-induced seizure in albino Swiss (CD-1) mouse assessed as prolongation of latency time to death at 200 mg/kg, ip administered 60 mins before pilocarpine challenge; format: functional; conditions: route intraperitoneal; how it was run: as §1
[3] = tested on: Mus musculus; experiment: Anticonvulsant activity against pilocarpine-induced seizure in albino Swiss (CD-1) mouse assessed as prolongation of latency time to seizures at 200 mg/kg, ip administered 60 mins before pilocarpine challenge; format: functional; conditions: route intraperitoneal
How it was run: (§2)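 CD-1 mice received compound or vehicle (1% Tween 80) i.p. 60 min before pilocarpine 400 mg/kg i.p. Scopolamine butylbromide 1 mg/kg i.p. was given 45 min before pilocarpine. 7–8 mice per group; Student's t-test versus vehicle; mean ± SEM.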

[4] = tested on: Mus musculus; experiment: Antinociceptive activity in ip dosed albino Swiss (CD-1) mouse measured after 60 mins by hot plate test; format: functional, organism-based
[5] = tested on: Mus musculus; experiment: Antidepressant-like activity in albino Swiss (CD-1) mouse assessed as reduction in immobility time at 15 mg/kg, ip by forced swim test; format: functional; conditions: route intraperitoneal
How it was run: (§3)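 Compound or vehicle was given i.p. 60 min before the test. Each mouse was placed for 6 min in a glass cylinder (25 cm high, 10 cm diameter) holding 10 cm of water at 23–25 C. Immobility, meaning passive floating, was timed over the final 4 min. 7–8 mice per group; ANOVA with Dunnett's test.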

[6] = tested on: Mus musculus; experiment: Anticonvulsant activity in albino Swiss (CD-1) mouse assessed as current intensity required to induce 50% tonic hind limb extensions at 100 mg/kg, ip after 60 mins by electroconvulsive threshold test (reference value: 6.61 mA); format: functional, Hindlimb; conditions: route intraperitoneal
[7] = tested on: Mus musculus; experiment: Anticonvulsant activity against pilocarpine-induced seizure in albino Swiss (CD-1) mouse assessed as prolongation of latency time to seizures at 100 mg/kg, ip administered 60 mins before pilocarpine challenge; format: functional; conditions: route intraperitoneal; how it was run: as §2
[8] = tested on: Mus musculus; experiment: Antidepressant-like activity in albino Swiss (CD-1) mouse assessed as reduction in immobility time at 30 mg/kg, ip by forced swim test; format: functional; conditions: route intraperitoneal; how it was run: as §3
[9] = molecular target: T1, GABA transporter 2 (Mus musculus) (UniProt P31651); experiment: Inhibition of mouse GAT2 expressed in HEK293 cells assessed as decrease in [3H]GABA uptake; format: cell-based; conditions: concentration not given here
T1 sequence (whole entry): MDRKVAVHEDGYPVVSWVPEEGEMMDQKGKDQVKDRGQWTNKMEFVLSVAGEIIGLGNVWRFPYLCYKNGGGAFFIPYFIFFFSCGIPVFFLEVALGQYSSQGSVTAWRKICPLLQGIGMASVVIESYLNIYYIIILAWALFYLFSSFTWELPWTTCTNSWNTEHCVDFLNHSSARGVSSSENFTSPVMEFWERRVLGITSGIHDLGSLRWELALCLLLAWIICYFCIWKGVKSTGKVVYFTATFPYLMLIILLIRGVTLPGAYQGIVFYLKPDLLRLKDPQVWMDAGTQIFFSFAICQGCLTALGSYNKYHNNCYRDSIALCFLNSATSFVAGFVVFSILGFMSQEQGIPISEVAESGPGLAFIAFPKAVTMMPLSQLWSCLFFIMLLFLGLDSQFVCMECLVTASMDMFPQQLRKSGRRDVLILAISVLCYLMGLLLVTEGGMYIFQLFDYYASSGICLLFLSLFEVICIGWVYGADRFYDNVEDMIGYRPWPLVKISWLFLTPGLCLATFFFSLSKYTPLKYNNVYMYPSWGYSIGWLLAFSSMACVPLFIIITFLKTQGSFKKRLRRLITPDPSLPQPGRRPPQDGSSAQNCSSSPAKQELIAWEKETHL

[10] = tested on: Mus musculus; experiment: Anticonvulsant activity against pentylenetetrazole-induced seizure in albino Swiss (CD-1) mouse assessed as decrease in seizure episodes at 100 mg/kg, ip administered 60 mins prior to PTZ challenge; format: functional; conditions: route intraperitoneal
How it was run: (§4)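 Male CD-1 mice, 18–22 g, given compound or vehicle i.p. 60 min before PTZ 100 mg/kg s.c. Each mouse observed alone for 30 min for clonic seizures: whole-body clonus over 3 s with loss of righting reflex. Read-outs: latency to first clonus, number of seizure episodes, and deaths within 30 min. Groups of 7–10 mice, compared with vehicle.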

[11] = tested on: Mus musculus; experiment: Anticonvulsant activity against pentylenetetrazole-induced seizure in albino Swiss (CD-1) mouse assessed as decrease in mortality rate at 100 mg/kg, ip administered 60 mins prior to PTZ challenge; format: functional; conditions: route intraperitoneal; how it was run: as §4
[12] = tested on: Mus musculus; experiment: Anticonvulsant activity against pentylenetetrazole-induced seizure in albino Swiss (CD-1) mouse assessed as delay in onset of seizures at 100 mg/kg, ip administered 60 mins prior to PTZ challenge; format: functional; conditions: route intraperitoneal; how it was run: as §4

**Q.** For COc1ccc(C(OCCN2CCC[C@H](C(=O)O)C2)(c2ccc(OC)cc2)c2ccc(OC)cc2)cc1, which Activity [1] is on record?
**A.** 243.8%

**Q.** What about the Activity [2] of the same compound?
**A.** 202.7%

**Q.** What about the Activity [3] of the same compound?
**A.** 258.9%

**Q.** And the Activity [4]?
**A.** inactive

**Q.** What about the inhibition in vivo at 15 mg/kg [5] of the same compound?
**A.** 12.1%

**Q.** And the CS50 [6]?
**A.** 7.95 mA

**Q.** And the Activity [7]?
**A.** 158%

**Q.** What about the inhibition in vivo at 30 mg/kg [8] of the same compound?
**A.** 19.9%

**Q.** And the inhibition [9]?
**A.** 56%

**Q.** For CCC1(C)CC(=O)NC1=O (configuration not stated) [ETHOSUXIMIDE], which inhibition in vivo at 100 mg/kg [10] is on record?
**A.** 64%

**Q.** What about the inhibition in vivo at 100 mg/kg [11] of the same compound?
**A.** 75%

**Q.** And the Activity [12]?
**A.** 120%
